Laboratory results from ChEMBL document CHEMBL1142173, “Novel macrolide resistance module carried by the IncP-1beta resistance plasmid pRSB111, isolated from a wastewater treatment plant” (2007).
Converted amounts (≈) assume the structure as drawn.

Assays:
Format in all cases: functional
[1] = tested on: Pseudomonas sp.; experiment: Antibacterial activity against Pseudomonas sp. B13 GFP1
[2] = tested on: Pseudomonas sp.; experiment: Antibacterial activity against Pseudomonas sp. B13 GFP1 containing multiresistance plasmid pRSB101
[3] = tested on: Pseudomonas sp.; experiment: Antibacterial activity against Pseudomonas sp. B13 GFP1 containing macrolide resistance plasmid pRSB111
How it was run: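 Host is Pseudomonas sp. strain B13 GFP1 carrying pRSB111, captured by exogenous mating from wastewater-plant final effluent. It is maintained in LB with erythromycin (300 μg/ml) at 30°C. MIC is in μg/ml, with the plasmid-free B13 GFP1 strain tested alongside.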

[4] = tested on: Escherichia coli; experiment: Antibacterial activity against Escherichia coli DH5-alpha containing pUC18; details: DH5alpha
How it was run: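 MIC measured for E. coli DH5α transformed with the empty vector pUC18, which served as the control. It was tested alongside DH5α carrying pUC18 clones of PCR-amplified fragments of the pRSB111 macrolide resistance region (mphR(E), mph(E), mrx(E)).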

[5] = tested on: Escherichia coli; experiment: Antibacterial activity against Escherichia coli DH5-alpha containing macrolide-resistant pUC18-mph(E) region; details: DH5alpha
How it was run: (§1)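 Host is E. coli DH5α carrying pUC18 with PCR-amplified fragments of the pRSB111 macrolide resistance region (covering mphR(E), mph(E) and/or mrx(E)). MIC is read per recombinant strain, with DH5α carrying empty pUC18 as control.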

[6] = tested on: Escherichia coli; experiment: Antibacterial activity against Escherichia coli DH5-alpha containing macrolide-resistant pUC18-mrx(E) region; details: DH5alpha; how it was run: as §1
[7] = tested on: Escherichia coli; experiment: Antibacterial activity against Escherichia coli DH5alpha containing macrolide-resistant pUC18-mph(E)-mrx(E) region; how it was run: as §1

Structure (SMILES)	MIC [1] [µg/mL]	MIC [2] [µg/mL]	MIC [3] [µg/mL]	MIC [4] [µg/mL]	MIC [5] [µg/mL]	MIC [6] [µg/mL]	MIC [7] [µg/mL]
CC[C@H]1OC(=O)[C@H](C)[C@@H](O[C@H]2C[C@@](C)(OC)[C@@H](O)[C@H](C)O2)[C@H](C)[C@@H](O[C@@H]2O[C@H](C)C[C@H](N(C)C)[C@H]2O)[C@](C)(O)C[C@@H](C)/C(=N\OCOCCOC)[C@H](C)[C@@H](O)[C@]1(C)O [ROXITHROMYCIN]	25 (≈ 29.9 µM)	1200 (≈ 1430 µM)	1400 (≈ 1670 µM)	450 (≈ 538 µM)	550 (≈ 657 µM)	300 (≈ 358 µM)	2500 (≈ 2990 µM)
CC[C@H]1OC(=O)[C@H](C)[C@@H](O[C@H]2C[C@@](C)(OC)[C@@H](O)[C@H](C)O2)[C@H](C)[C@@H](O[C@@H]2O[C@H](C)C[C@H](N(C)C)[C@H]2O)[C@](C)(O)C[C@@H](C)C(=O)[C@H](C)[C@@H](O)[C@]1(C)O [ERYTHROMYCIN]	20 (≈ 27.3 µM)	2500 (≈ 3410 µM)	2500 (≈ 3410 µM)	200 (≈ 273 µM)	250 (≈ 341 µM)	150 (≈ 204 µM)	2400 (≈ 3270 µM)
CC[C@H]1OC(=O)C[C@@H](O)[C@H](C)[C@@H](O[C@@H]2O[C@H](C)[C@@H](O[C@H]3C[C@@](C)(O)[C@@H](O)[C@H](C)O3)[C@H](N(C)C)[C@H]2O)[C@@H](CC=O)C[C@@H](C)C(=O)/C=C/C(C)=C/[C@@H]1CO[C@@H]1O[C@H](C)[C@@H](O)[C@@H](OC)[C@H]1OC [TYLOSIN]	150 (≈ 164 µM)	150 (≈ 164 µM)	400 (≈ 437 µM)				
